“And” between values parts separate entries of the source, which are not always exact repeats. Equal entries are not always repeated. “Also recorded” adds a separate entry of the source.
What was measured:
[1] = test system: glucosylceramide; test: Glucosylceramide concentration in plasma and CSF, LEAP trial; format: in vivo, human
Procedure, shortened: (§1)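 CSF collected by lumbar puncture at baseline and Weeks 1, 4, 26, 52; plasma at baseline and Weeks 1, 4, 12, 26, 39, 52. Dosing was oral test compound 15 mg once daily with maintenance IV enzyme replacement. LLOQ: glucosylceramide 0.1 μg/ml plasma, 2.0 ng/ml CSF; glucosylsphingosine 5.0 ng/ml plasma, 5 pg/ml CSF. Change from baseline summarised as median percentage with interquartile range and 95% CI.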

[2] = test system: adults with GD3; test: Resting functional MRI connectivity; format: in vivo, human
Procedure, shortened: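 Resting-state BOLD fMRI at baseline, Week 26 and Week 52, analysed centrally and blinded. Regions of interest came from FreeSurfer segmentation masks, using parcellation of the baseline high-resolution 3D-T1 image. Full and partial connectivity were computed between resting-state networks 1, 2, 3, 6, 7 and 8 using published template maps.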

[3] = Venglustat CSF pharmacokinetics, LEAP trial; format: in vivo, human; details: for CSF venglustat concentration, mean (SD): 10 patients (Patient 9 excluded); for CSF venglustat concentration, Patient 9: single patient with low exposure
Procedure, shortened: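 CSF for drug levels collected pre-dose on Day 1 and 2–4 h post-dose at Weeks 4, 26 and 52 (reported as ~4 h), while on oral test compound 15 mg once daily. Concentrations summarised descriptively, with one patient excluded from summary statistics. Values below LLOQ entered as 0.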

[4] = test system: adults with GD3; test: Vineland Adaptive Behavior Scale II; format: in vivo, human; details: over 1 year of venglustat treatment
[5] = test system: adults with GD3; test: Brain volumetric MRI, tensor-based morphometry; format: in vivo, human
Procedure, shortened: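 MRI of brain and brainstem (at least T1 and T2) at baseline, Week 26 and Week 52 on 1.5 or 3 T scanners, read centrally by a reviewer blinded to patient and time point. FreeSurfer parcellation. Tensor-based morphometry: symmetric log-demons registration of baseline/follow-up pairs with a cross-correlation metric. The Jacobian determinant integrated over each region gives the rate of volume change.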

[6] = test system: mouse models of neurological GD; details: cited from earlier work
[7] = test system: adults with GD3; test: Safety and tolerability, LEAP trial; format: in vivo, human; details: 1 year, 11 patients
Procedure, shortened: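 Open-label, single-arm study at six centres: 11 adults with GD3 took oral test compound 15 mg once daily with maintenance IV imiglucerase every 2 weeks (stable doses 38.5–125 U/kg). Safety and tolerability were assessed over 52 weeks. No pre-specified statistical testing.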

[8] = test system: adults with GD3; test: Ataxia, Scale for Assessment and Rating of Ataxia; format: in vivo, human
[9] = test system: adults with GD3; test: Trail Making Test; format: in vivo, human
Procedure, shortened: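 Neurocognition measured with the Trail Making Test: Part A (timed visual search and psychomotor speed) and Part B (set-shifting, executive component). Trail B minus Trail A time was derived to remove graphomotor and visual-scanning variance. Baseline versus Week 52 under oral test compound 15 mg once daily plus maintenance IV enzyme replacement.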

[10] = test system: glucosylceramide synthase; details: cited from earlier work
[11] = test system: adults with GD3; test: Systemic manifestations of GD; format: in vivo, human
Procedure, shortened: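 Haemoglobin, platelet count, and liver and spleen volumes assessed per standard clinical practice over 1 year of daily oral test compound 15 mg plus maintenance IV enzyme replacement. Bone mineral density measured by DXA; bone marrow burden scored from lumbar spine and femur MRI. Lung function followed ATS standards: spirometry (FVC, FEV₁), total lung capacity and carbon monoxide diffusing capacity.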

[12] = test system: plasma glucosylceramide; details: cited from earlier work
[13] = test system: glucosylsphingosine; test: Glucosylsphingosine concentration in plasma and CSF, LEAP trial; format: in vivo, human
Procedure, shortened: as §1

[14] = test system: ceramide; test: Ceramide in CSF; format: in vivo, human; details: baseline and throughout the study
Procedure, shortened: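 Exploratory CSF biomarkers quantified in CSF taken by lumbar puncture at baseline and Weeks 1, 4, 26 and 52. Adults with GD3 received oral test compound 15 mg once daily plus maintenance IV enzyme replacement for 52 weeks.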

[15] = test system: CYP3A; details: no reference given; cited from earlier work
[16] = test system: adults with GD3; test: Horizontal and vertical saccadic eye movements; format: in vivo, human; details: after 1 year; horizontal or vertical velocity and amplitude
Procedure, shortened: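 Horizontal and vertical saccades recorded non-invasively and assessed by a central reader. Eye-position and target traces were filtered to give eye velocity. Saccades were detected by velocity criteria, and amplitude, duration and peak velocity were derived. Patients took oral test compound 15 mg once daily on top of maintenance IV enzyme replacement for 1 year.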

[17] = baseline to Week 52, 11 patients
[18] = individual patients, baseline to Week 52
[19] = after 1 year, patient with low venglustat exposure
[20] = venglustat in combination with imiglucerase

In the case of `CC(C)(NC(=O)O[C@@H]1CN2CCC1CC2)c1csc(-c2ccc(F)cc2)n1` [Venglustat], the “median glucosylceramide reduction in CSF” value [1, 17] is reported as 81%, the “median glucosylceramide reduction in plasma” value [1, 17] is reported as 78% and the “Glucosylceramide concentration, CSF, Change” value [1, 18] is reported as −4.04 ng/ml and −4.95 ng/ml and −8.95 ng/ml and +1.64 ng/ml and −4.17 ng/ml and −4.7 ng/ml and −3.32 ng/ml and −3.53 ng/ml and −7.02 ng/ml and −13.3 ng/ml. For the same compound, the “Glucosylceramide concentration, CSF, Percentage change” value [1, 18] was −80.2% and −83.2% and −80.6% and +37.1% and −80.7% and −82.5% and −47.4% and −77.9% and −76.9% and −87.5% and −93%, the “Glucosylceramide concentration, Plasma, Change” value [1, 18] was −4.31 μg/ml and −5.49 μg/ml and −4.7 μg/ml and +1.14 μg/ml and −3.97 μg/ml and −2.24 μg/ml and −5.31 μg/ml and −4.19 μg/ml and −3.68 μg/ml and −6.69 μg/ml and the “Glucosylceramide concentration, Plasma, Percentage change” value [1, 18] was −82.5% and −78.4% and −71.6% and +13.7% and −78.2% and −85.9% and −45.8% and −84% and −80.3% and −77% and −85.1%. The “functional connectivity relative to baseline” value ([2]; Weeks 26 and 52, patients with venglustat exposure (fMRI Group A)) was “stronger connectivity”, the “maximal increased correlation coefficient” value ([2]; fMRI Group A (nine patients)) was 0.19 ± 0.16 and the “CSF venglustat concentration, mean (SD)” value ([3]; Week 4, ~4 h post-dose, 15 mg once daily) was 6.63 (2.42) ng/ml. The “CSF venglustat concentration, Patient 9” value ([3]; Week 4) was 3.05 ng/mL, the “CSF venglustat concentration, mean (SD)” value ([3]; Week 26, ~4 h post-dose, 15 mg once daily) was 6.77 (1.96) ng/ml and the “CSF venglustat concentration, Patient 9” value ([3]; Week 26) was 1.77 ng/mL. For the same compound, the “CSF venglustat concentration, mean (SD)” value ([3]; Week 52, ~4 h post-dose, 15 mg once daily) was 6.14 (3.44) ng/ml, the “CSF venglustat concentration, Patient 9” value ([3]; Week 52) was “undetectable” and the “steady state reached (CSF)” value ([3]; mean CSF concentrations, Patient 9 excluded, 15 mg once daily) was no more than 4 Week. For the same compound, the “crossing of the blood–brain barrier” value ([3]; venglustat detectable in CSF 4 h post dose over 1 year (excluding Patient 9)) was “crossed the blood–brain barrier”, the “Vineland II domain scores over time” value [4] was “deteriorated in all domains; also recorded: All domains decreased in normative score” and the “ventricular volume increase, Patient 9” value [5, 19] was 9.6%. The “whole brain volume reduction, Patient 9” value [5, 19] was 1.57%, the “change in whole brain volume, Patient 9” value ([5]; after 1 year, patient with low-to-undetectable venglustat exposure, baseline 882 951 mm^3) was −13894.8 mm^3 and the “MRI whole brain volume, Percentage change” value [5, 18] was −0.52% and 0.38% and 0.11% and −1.57% and −0.22% and −0.23% and 0.025% and 0.48% and 0.21%. For the same compound, the “regional brain volume change (mean atrophy ± SD), left cuneus” value ([5]; vMRI Group A, Week 52) was 37.2 ± 46.2, the “regional brain volume change (mean atrophy ± SD), left entorhinal” value ([5]; vMRI Group A, Week 52) was 34.5 ± 32.1 and the “regional brain volume change (mean atrophy ± SD), left lingual” value ([5]; vMRI Group A, Week 52) was 50.1 ± 80.0. The “regional brain volume change (mean atrophy ± SD), left pericalcarine” value ([5]; vMRI Group A, Week 52) was 18.5 ± 22.0, the “regional brain volume change (mean atrophy ± SD), left putamen” value ([5]; vMRI Group A, Week 52) was 94.7 ± 78.7 and the “regional brain volume change (mean atrophy ± SD), right accumbens area” value ([5]; vMRI Group A, Week 52) was 12.9 ± 9.6. For the same compound, the “regional brain volume change (mean atrophy ± SD), right amygdala” value ([5]; vMRI Group A, Week 52) was 60.8 ± 74.9, the “regional brain volume change (mean atrophy ± SD), right postcentral” value ([5]; vMRI Group A, Week 52) was 91.7 ± 100.0 and the “regional brain volume change (mean atrophy ± SD), right putamen” value ([5]; vMRI Group A, Week 52) was 97.8 ± 100.8. For the same compound, the “ventricle volume change (mean ± SD)” value ([5]; vMRI Group A, Week 52) was −438 ± 696.9, the “glycolipid accumulation in liver and brain” value [6] was “reduced accumulation of gluco-series glycolipids in the liver and brain” and the “median survival of treated mice” value ([6]; increased from 45 days) was 60 days. The “increase in median survival” value ([6]; treated mice) was 30%, the “adverse event: acne” value [7] was “two events in two patients” and the “adverse event: back pain” value [7] was “nine events in five patients”. For the same compound, the “adverse event: diarrhoea” value [7] was “two events in two patients”, the “adverse event: headache” value [7] was “ten events in six patients” and the “adverse event: upper respiratory tract infection” value [7] was “two events in two patients”. For the same compound, the “adverse event: vomiting” value [7] was “two events in two patients”, the “severity of most adverse events” value [7] was “mild or moderate, transient” and the “deaths and serious adverse events” value ([7]; venglustat 15 mg once daily in combination with imiglucerase) was “no deaths, serious adverse events; also recorded: no deaths or serious adverse events”. For the same compound, the “discontinuation of study treatment” value [7, 20] was “no patient discontinued”, the “patients with at least one adverse event” value [7, 20] was 11 and the “total modified SARA score at Week 52, mean” value ([8]; 11 patients, baseline mean 2.68, scale 0–32) was 1.55. The “total modified SARA score, mean change from baseline” value ([8]; Week 52, 95% CI: −2.06 to −0.21) was −1.14 points, the “patients with slightly improved total modified SARA score” value [8, 17] was “nine patients; also recorded: nine of 11” and the “time to complete TMT Trail A at Week 52, mean (SD)” value ([9]; baseline 54.4 (47.5) s) was 53.5 (43.1) s. The “time to complete Trail B minus Trail A at Week 52, mean” value ([9]; baseline 99.3 s) was 61.7 s, the “time to complete TMT Trail B at Week 52, mean (SD)” value ([9]; baseline 153.6 (149.4)) was 115.3 (76.8) seconds and the “patients with reduction in Trail B minus Trail A time” value ([9]; baseline to Week 52) was 7 of 11. For the same compound, the “time to complete TMT Trail A, mean change” value ([9]; baseline to Week 52, 95% CI: −21.0 to 19.4) was -0.8 s, the “time to complete Trail B minus Trail A, mean change” value ([9]; baseline to Week 52, 95% CI: −88.1 to 13.0) was -37.5 s and the “time to complete TMT Trail B, mean change” value ([9]; baseline to Week 52, 95% CI: −104.8 to 28.1) was -38.4 s. For the same compound, the “patients with reduction in TMT Trail B time” value ([9]; baseline to Week 52, marked reduction) was 8 of 11, the “patients with reduction in TMT Trail A time” value ([9]; baseline to Week 52, minor reduction) was 5 of 11 and the “inhibition of glucosylceramide formation” value [10] was “potent and specific inhibitor”. For the same compound, the “lumbar spine bone mineral density category” value ([11]; after 1 year, seven patients with data) was “five patients remained in the same bone density category”, the interstitial lung disease ([11]; after 1 year, seven patients with detectable disease at baseline) was “four improved” and the “bone marrow burden scores” value ([11]; during 1 year of treatment, 11 patients) was “remained in the same severity category in 10 patients”. For the same compound, the “haemoglobin concentrations, platelet counts, spleen and liver volumes” value ([11]; throughout 1 year, reference range for healthy persons) was “remained in this range”, the “mean plasma glucosylceramide reduction from baseline” value ([12]; 15 mg once daily, Day 15, healthy volunteers) was 74.6% and the “safety and tolerability in healthy volunteers” value ([12]; once-daily dosing of up to 15 mg) was “favourable safety and tolerability profile”. For the same compound, the “Emax (plasma glucosylceramide reduction)” value ([12]; pharmacokinetic-pharmacodynamic modelling after repeated dosing) was 80%, the “median glucosylsphingosine reduction in CSF” value [13, 17] was 70% and the “median glucosylsphingosine reduction in plasma” value [13, 17] was 56%. The “Glucosylsphingosine concentration, CSF, Change” value [13, 18] was −72 pg/ml and −23.2 pg/ml and −30.2 pg/ml and +75.8 pg/ml and −15.75 pg/ml and −53.5 pg/ml and −9.8 pg/ml and −14.3 pg/ml and −17.3 pg/ml and −32.7 pg/ml and −35.7 pg/ml, the “Glucosylsphingosine concentration, CSF, Percentage change” value [13, 18] was −72% and −48% and −44.7% and +313.2% and −69.7% and −95.5% and −46% and −71.1% and −87.4% and −75.7% and −70.3% and the “Glucosylsphingosine concentration, Plasma, Change” value [13, 18] was −3.2 ng/ml and −18.9 ng/ml and −33 ng/ml and +69 ng/ml and −3.79 ng/ml and −22.5 ng/ml and −6.28 ng/ml and −8.67 ng/ml and −8.07 ng/ml and −4.5 ng/ml and −31.3 ng/ml. The “Glucosylsphingosine concentration, Plasma, Percentage change” value [13, 18] was −56.1% and −50.7% and −41.4% and +43.4% and −60.3% and −57.8% and −71.5% and −59.8% and −47.8% and −23.3% and −64%, the “ceramide concentrations in CSF” value [14] was “within reference ranges” and the “metabolism by CYP3A” value [15] was “principally metabolized by the CYP3A cytochrome complex”. The “treatment effect on saccadic eye movements” value [16] was “no clear evidence of a treatment effect”.
